Reference: publication PMC9289880 (Journal of Medicinal Chemistry, 2022)
Like-named read-outs stand apart in the source and are kept apart here. *1 amine or outer side, *2 acyl side, *3 side chain or, on linkers, in order; H or OH if unused. Where a SMILES comes first, the peptide text is derived from it. Bridges are numbered along the chain shown (N, C = ends). [ ]: non-standard residue; d: D form. Pro(trans-3-OAllyl) = C=CCO[C@H]1CCN[C@@H]1C(=O)O; Pro(3R-Ph) = O=C(O)[C@H]1NCC[C@@H]1c1ccccc1; Bip = N[C@@H](Cc1ccc(-c2ccccc2)cc1)C(=O)O; Ala(cPent) = N[C@@H](CC1CCCC1)C(=O)O; d(αMeS) = C[C@@](N)(CO)C(=O)O; Ahp(2) = CCCCC[C@H](N)C(=O)O; CH2 = C([*:1])[*:2]

Key:
[1] = molecular target: KRAS^G12D (Homo sapiens, UniProt P01116, G12D); experiment: SOS-catalyzed guanine nucleotide exchange; assay type: biochemical
[2] = system: HeLa cells; experiment: NanoClick cell permeability assay; assay type: in vitro ADME, Human
[3] = system: pERK, AsPC-1 cells; experiment: AlphaScreen pERK assay in AsPC-1 cells; assay type: cell-based; details: for IC50: pERK
Summary of the method: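 AsPC-1 cells grown in RPMI 1640 (GlutaMAX, HEPES) with 10% FBS and penicillin/streptomycin. Seeded at 15 000 cells/well and held overnight at 37 °C, 5% CO2, then switched to serum-free medium. Compound dose-response series added acoustically, then incubated 2 and 18 h. Cells washed with DPBS and lysed with protease inhibitors. pERK (615 nm) and total ERK (535 nm) read by AlphaScreen SureFire multiplex. pERK/total ERK ratio fitted to 4-parameter logistic.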

[4] = Cell homogenate stability assay; assay type: in vitro ADME; details: human, HeLa cell homogenate
Summary of the method: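 HeLa cells suspended at 1 × 10^6 cells/mL, probe-sonicated on ice until homogeneous, then frozen at −20 °C until use. Peptides incubated with the homogenate (1 × 10^6 cells/mL equivalent). Loss of parent peptide over increasing time quantified by LC-MS/MS.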

[5] = read-out: AlphaScreen (AsPC-1) 2 h IC50, AsPC-1, 2 h
[6] = read-out: AlphaScreen (AsPC-1) 18 h IC50, AsPC-1, 18 h

Sequence of KRAS^G12D (P01116 1-188 isoform P01116-2 G12D): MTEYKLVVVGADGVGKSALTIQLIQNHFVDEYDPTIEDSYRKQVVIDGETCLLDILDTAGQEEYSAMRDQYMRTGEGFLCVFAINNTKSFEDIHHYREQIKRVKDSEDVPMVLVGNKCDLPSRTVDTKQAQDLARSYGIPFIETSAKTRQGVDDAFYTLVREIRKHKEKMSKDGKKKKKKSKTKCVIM

Row | SMILES | IC50 [3, 5] [nM] | IC50 [3, 6] [nM] | IC50 [1] [nM] | other results
1 | CC[C@H](C)[C@@H]1NC(=O)[C@H](Cc2ccc(-c3ccccc3)cc2)NC(=O)[C@H](CC(C)C)NC(=O)[C@@H]2[C@@H](c3ccccc3)CCN2C(=O)[C@@H](NC(=O)[C@H](CCCNC(=N)N)NC(=O)[C@H](CCCNC(=N)N)NC(C)=O)CSSC[C@@H](C(=O)N[C@@H](CCCNC(=N)N)C(=O)N[C@@H](CCCNC(=N)N)C(N)=O)NC(=O)[C@H](C(C)C)NC(=O)[C@@H]2CCCN2C(=O)[C@H](CC(=O)O)NC(=O)[C@H](Cc2ccc(O)cc2)NC(=O)[C@H](CO)NC1=O [peptide 3-09, Ac-RR-cyclo(C-Prot3Ph-L-Bip-ISYDPVC)-RR-NH2] (Ac-RRC[Pro(3R-Ph)]L[Bip]ISYDPVCRR-NH2; disulfide 3-13) |  |  |  | fold improvement in SOS potency over reference peptide 1-09 [1]: 7 fold
2 | CC[C@H](C)[C@@H]1NC(=O)[C@H](Cc2ccc(-c3ccccc3)cc2)NC(=O)[C@H](CC(C)C)NC(=O)[C@@H]2[C@@H](c3ccccc3)CCN2C(=O)[C@H](NC(=O)[C@@H](CCCNC(=N)N)NC(=O)[C@@H](CCCNC(=N)N)NC(=O)[C@H](CCCCN=[N+]=[N-])NC(C)=O)CSCSC[C@@H](C(=O)N[C@H](CCCNC(=N)N)C(=O)N[C@H](CCCNC(=N)N)C(N)=O)NC(=O)[C@H](C(C)C)NC(=O)[C@@H]2CCCN2C(=O)[C@H](CC(=O)O)NC(=O)[C@H](Cc2ccc(O)cc2)NC(=O)[C@](C)(CO)NC1=O [peptide 9, Ac-Lys(N3)-rr-cyclo(c(methylene)-Prot3Ph-L-Bip-I-aMeS-YDPVC)-rr-NH2] | 6200 | 6800 | < 1 | EC50 ([2]; read-out: NanoClick (HeLa) 4 h EC50, 4 h): 1490 nM; EC50 ([2]; read-out: NanoClick (HeLa) 18 h EC50, 18 h): 148 nM; EC50 ([2]; read-out: NanoClick permeability EC50 at 4 h, 4 h): 1500 nM; EC50 ([2]; read-out: NanoClick permeability EC50 at 18 h, 18 h): 150 nM; half-life at 1 µM [4]: > 6.2 h
3 | CC[C@H](C)[C@@H]1NC(=O)[C@H](Cc2ccc(-c3ccccc3)cc2)NC(=O)[C@H](CC(C)C)NC(=O)[C@@H]2CCCN2C(=O)[C@@H](NC(=O)[C@H](CCCNC(=N)N)NC(=O)[C@H](CCCNC(=N)N)NC(C)=O)CSSC[C@@H](C(=O)N[C@@H](CCCNC(=N)N)C(=O)N[C@@H](CCCNC(=N)N)C(N)=O)NC(=O)[C@H](C(C)C)NC(=O)[C@@H]2CCCN2C(=O)[C@H](CC(=O)O)NC(=O)[C@H](Cc2ccc(O)cc2)NC(=O)[C@H](CO)NC1=O [peptide 1-09, Ac-RR-cyclo(CPL-Bip-ISYDPVC)-RR-NH2] (Ac-RRCPL[Bip]ISYDPVCRR-NH2; disulfide 3-13) |  |  |  | fold improvement in SOS potency over reference 2 (KRpep-2) [1]: 8 fold
4 | C=CCO[C@H]1CCN2C(=O)[C@@H](NC(=O)[C@H](CCCNC(=N)N)NC(=O)[C@H](CCCNC(=N)N)NC(C)=O)CSSC[C@@H](C(=O)N[C@@H](CCCNC(=N)N)C(=O)N[C@@H](CCCNC(=N)N)C(N)=O)NC(=O)[C@H](C(C)C)NC(=O)[C@@H]3CCCN3C(=O)[C@H](CC(=O)O)NC(=O)[C@H](Cc3ccc(O)cc3)NC(=O)[C@H](CO)NC(=O)[C@H]([C@@H](C)CC)NC(=O)[C@H](Cc3ccc(-c4ccccc4)cc3)NC(=O)[C@H](CC(C)C)NC(=O)[C@H]12 [3-05, Ac-RR-cyclo(C-Prot3OAl-L-Bip-ISYDPVC)-RR-NH2] (Ac-RRC[Pro(trans-3-OAllyl)]L[Bip]ISYDPVCRR-NH2; disulfide 3-13) |  |  | 1 | fold improvement in SOS potency over reference peptide 1-09 [1]: 7 fold
5 | CC(=O)N[C@@H](CCCNC(=N)N)C(=O)N[C@@H](CCCNC(=N)N)C(=O)N[C@H]1CSSC[C@@H](C(=O)N[C@@H](CCCNC(=N)N)C(=O)N[C@@H](CCCNC(=N)N)C(N)=O)NC(=O)[C@H](C(C)C)NC(=O)[C@@H]2CCCN2C(=O)[C@H](CC(=O)O)NC(=O)[C@H](Cc2ccc(O)cc2)NC(=O)[C@H](CO)NC(=O)[C@H](CC2CCCC2)NC(=O)[C@H](Cc2ccc(-c3ccccc3)cc2)NC(=O)[C@H](CC(C)C)NC(=O)[C@@H]2CCCN2C1=O [1-11, Ac-RR-cyclo(CPL-Bip-cPeA-SYDPVC)-RR-NH2] (Ac-RRCPL[Bip][Ala(cPent)]SYDPVCRR-NH2; disulfide 3-13) |  |  | > 11100 | 
6 | CC[C@H](C)[C@@H]1NC(=O)[C@H](Cc2ccc(-c3ccccc3)cc2)NC(=O)[C@H](CC(C)C)NC(=O)[C@@H]2[C@@H](c3ccccc3)CCN2C(=O)[C@H](NC(=O)[C@H](CCCNC(=N)N)NC(=O)[C@H](CCCNC(=N)N)NC(C)=O)CSCSC[C@@H](C(=O)N[C@@H](CCCNC(=N)N)C(=O)N[C@@H](CCCNC(=N)N)C(N)=O)NC(=O)[C@H](C(C)C)NC(=O)[C@@H]2CCCN2C(=O)[C@H](CC(=O)O)NC(=O)[C@H](Cc2ccc(O)cc2)NC(=O)[C@H](CO)NC1=O [peptide 5-01, Ac-RR-cyclo(c(methylene)-Prot3Ph-L-Bip-ISYDPVC)-RR-NH2] (Ac-RR[dC][Pro(3R-Ph)]L[Bip]ISYDPVCRR-NH2; linker 3-13 via CH2) | 3300 | 33000 | < 1 | half-life at 1 µM [4]: > 6.2 h
7 | C=CCO[C@H]1CCN2C(=O)[C@H](NC(=O)[C@H](CCCNC(=N)N)NC(=O)[C@H](CCCNC(=N)N)NC(C)=O)CSCSC[C@@H](C(=O)N[C@@H](CCCNC(=N)N)C(=O)N[C@@H](CCCNC(=N)N)C(N)=O)NC(=O)[C@H](C(C)C)NC(=O)[C@@H]3CCCN3C(=O)[C@H](CC(=O)O)NC(=O)[C@H](Cc3ccc(O)cc3)NC(=O)[C@H](CO)NC(=O)[C@H]([C@@H](C)CC)NC(=O)[C@H](Cc3ccc(-c4ccccc4)cc3)NC(=O)[C@H](CC(C)C)NC(=O)[C@H]12 [5-02, Ac-RR-cyclo(c(methylene)-Prot3OAl-L-Bip-ISYDPVC)-RR-NH2] (Ac-RR[dC][Pro(trans-3-OAllyl)]L[Bip]ISYDPVCRR-NH2; linker 3-13 via CH2) | 28000 | > 50000 | < 1 | 
8 | CC[C@H](C)[C@@H]1NC(=O)[C@H](Cc2ccc(-c3ccccc3)cc2)NC(=O)[C@H](COC)NC(=O)[C@@H]2CCCN2C(=O)[C@@H](NC(=O)[C@H](CCCNC(=N)N)NC(=O)[C@H](CCCNC(=N)N)NC(C)=O)CSSC[C@@H](C(=O)N[C@@H](CCCNC(=N)N)C(=O)N[C@@H](CCCNC(=N)N)C(N)=O)NC(=O)[C@H](C(C)C)NC(=O)[C@@H]2CCCN2C(=O)[C@H](CC(=O)O)NC(=O)[C@H](Cc2ccc(O)cc2)NC(=O)[C@H](CO)NC1=O [3-02, Ac-RR-cyclo(CP-SerOMe-Bip-ISYDPVC)-RR-NH2] (Ac-RRCPS(Me)[Bip]ISYDPVCRR-NH2; disulfide 3-13) |  |  | 1130 | 
9 | CCCCC[C@@H]1NC(=O)[C@@H]2CCCN2C(=O)[C@H](CC(=O)O)NC(=O)[C@H](Cc2ccc(O)cc2)NC(=O)[C@H](CO)NC(=O)[C@H]([C@@H](C)CC)NC(=O)[C@H](Cc2ccc(-c3ccccc3)cc2)NC(=O)[C@H](CC(C)C)NC(=O)[C@@H]2[C@@H](c3ccccc3)CCN2C(=O)[C@H](NC(=O)[C@H](CCCNC(=N)N)NC(=O)[C@H](CCCNC(=N)N)NC(C)=O)CSCSC[C@@H](C(=O)N[C@@H](CCCNC(=N)N)C(=O)N[C@@H](CCCNC(=N)N)C(N)=O)NC1=O [5-03, Ac-RR-cyclo(c(methylene)-Prot3Ph-L-Bip-ISYDP-Ahp-C)-RR-NH2] (Ac-RR[dC][Pro(3R-Ph)]L[Bip]ISYDP[Ahp(2)]CRR-NH2; linker 3-13 via CH2) | 6800 | 29000 | < 1 | half-life at 1 µM [4]: > 6.2 h
10 | C=CCO[C@H]1CCN2C(=O)[C@H](NC(=O)[C@H](CCCNC(=N)N)NC(=O)[C@H](CCCNC(=N)N)NC(C)=O)CSCSC[C@@H](C(=O)N[C@@H](CCCNC(=N)N)C(=O)N[C@@H](CCCNC(=N)N)C(N)=O)NC(=O)[C@H](CCCCC)NC(=O)[C@@H]3CCCN3C(=O)[C@H](CC(=O)O)NC(=O)[C@H](Cc3ccc(O)cc3)NC(=O)[C@H](CO)NC(=O)[C@H]([C@@H](C)CC)NC(=O)[C@H](Cc3ccc(-c4ccccc4)cc3)NC(=O)[C@H](CC(C)C)NC(=O)[C@H]12 [5-04, Ac-RR-cyclo(c(methylene)-Prot3OAl-L-Bip-ISYDP-Ahp-C)-RR-NH2] (Ac-RR[dC][Pro(trans-3-OAllyl)]L[Bip]ISYDP[Ahp(2)]CRR-NH2; linker 3-13 via CH2) |  | > 50000 | < 1 | 
11 | CC[C@H](C)[C@@H]1NC(=O)[C@H](Cc2ccc(O)cc2)NC(=O)[C@H](CC(C)C)NC(=O)[C@@H]2CCCN2C(=O)[C@H](NC(=O)[C@@H](CCCNC(=N)N)NC(=O)[C@@H](CCCNC(=N)N)NC(=O)[C@H](CCCCN=[N+]=[N-])NC(C)=O)CSCSC[C@@H](C(=O)N[C@H](CCCNC(=N)N)C(=O)N[C@H](CCCNC(=N)N)C(N)=O)NC(=O)[C@H](C(C)C)NC(=O)[C@@H]2CCCN2C(=O)[C@H](CC(=O)O)NC(=O)[C@H](Cc2ccc(O)cc2)NC(=O)[C@H](CO)NC1=O [peptide 10] |  |  |  | NanoClick permeability at 4 h, in words ([2]; 4 h): no permeability; NanoClick permeability at 18 h, in words ([2]; 18 h): very limited permeability
12 | CC[C@@H](C)[C@H]1NC(=O)[C@H](Cc2ccc(-c3ccccc3)cc2)NC(=O)[C@H](CC(C)C)NC(=O)[C@@H]2[C@@H](c3ccccc3)CCN2C(=O)[C@H](NC(=O)[C@@H](CCCNC(=N)N)NC(=O)[C@@H](CCCNC(=N)N)NC(C)=O)CSCSC[C@@H](C(=O)N[C@H](CCCNC(=N)N)C(=O)N[C@H](CCCNC(=N)N)C(N)=O)NC(=O)[C@H](C(C)C)NC(=O)[C@@H]2CCCN2C(=O)[C@H](CC(=O)O)NC(=O)[C@H](Cc2ccc(O)cc2)NC(=O)[C@@](C)(CO)NC1=O [peptide 8, Ac-rr-cyclo(c(methylene)-Prot3Ph-L-Bip-i-aMeS-YDPVC)-rr-NH2] (Ac-[dR][dR][dC][Pro(3R-Ph)]L[Bip][dI][d(αMeS)]YDPVC[dR][dR]-NH2; linker 3-13 via CH2) |  |  |  | cellular (pERK) activity, in words ([3]; AsPC-1): no cellular activity; SOS GNE potency / binding, in words [1]: no response
